Sampled rows, rich in hits. Any-hit rate of the full collection: about 2.7%.
CSN inh: CSN deneddylation inhibition; Q92905; Purified CSN, SCF-Nedd8-OG deneddylation, fluorescence polarization; inhibition, % at 12.5 µM; 360,000 compounds, 0.38% hits; AID 651999;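 active = pattern-corrected inhibition above about 35%, with an unprinted fluorescence ratio check between 0.5 and 1.5, limit read from the data, passing the limit was not always enough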
Target sequence (Q92905 whole entry, looked up, one chain of several): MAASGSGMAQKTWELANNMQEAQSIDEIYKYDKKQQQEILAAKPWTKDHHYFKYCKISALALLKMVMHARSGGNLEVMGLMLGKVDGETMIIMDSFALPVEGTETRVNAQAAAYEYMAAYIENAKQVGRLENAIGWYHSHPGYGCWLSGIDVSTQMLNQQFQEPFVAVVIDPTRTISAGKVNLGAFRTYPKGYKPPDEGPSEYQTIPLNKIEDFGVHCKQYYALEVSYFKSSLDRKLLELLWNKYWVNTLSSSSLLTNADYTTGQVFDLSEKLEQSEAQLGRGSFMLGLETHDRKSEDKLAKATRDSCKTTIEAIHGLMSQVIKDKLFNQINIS
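Test system: Human Csn5 produced in HEK293T cells | Compound: 12.5 µM single point | Times: 90 min, room temperature | Signal: Fluorescence polarization readout | Read-out basis: % inhibition of substrate cleavage by Csn5 | Controls: no-enzyme wells high, enzyme-with-substrate wells low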
NadD inh: NadD (S. aureus) enzyme inhibition; AID 602399; 360,000 compounds, 0.78% hits; inhibition, % at 20 µM; purified NadD enzyme, colorimetric absorbance read-out; in the data active = inhibition above about 26%
TPT1 inh: blocks Candida albicans tRNA 2'-phosphotransferase; recombinant caTPT1, FP RNA substrate dephosphorylation; inhibition, % at 5 µM; 300,000 compounds, 0.81% hits; AID 1962;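 active = inhibition above the mean of all tested compounds plus 3 SD, set per screening campaign, cut at about 24% in these data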
Rpn11 block: inhibitors of human proteasome Rpn11 | inhibition, % at 20 µM | human 26S proteasome, Ub4-pepOG fluorescence polarization; 20S core pre-blocked with epoxomicin | O00487 | 360,000 compounds, 0.59% hits;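 active = inhibition at 20 µM, scaled to each plate's controls, above about 33%, limit read from the data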
Target sequence (O00487 whole entry, looked up): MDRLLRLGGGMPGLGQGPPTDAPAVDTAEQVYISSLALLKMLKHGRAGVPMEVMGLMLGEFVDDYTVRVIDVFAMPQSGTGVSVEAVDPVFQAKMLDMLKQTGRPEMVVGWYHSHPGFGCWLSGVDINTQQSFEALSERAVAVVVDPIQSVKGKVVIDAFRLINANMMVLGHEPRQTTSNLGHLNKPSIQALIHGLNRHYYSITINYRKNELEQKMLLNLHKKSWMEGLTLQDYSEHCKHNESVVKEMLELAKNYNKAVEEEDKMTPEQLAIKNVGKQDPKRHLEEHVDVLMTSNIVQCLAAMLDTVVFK
HNF4A DNA FP: change in binding of human HNF4 alpha to DNA. P41235. HNF4a-FITC DNA binding, fluorescence polarization, 1 h. activity change, % at 10 µM. 360,000 compounds, 0.3% hits; in the data active = activity change above about 30%, passing the limit was not always enough
PP1 counter: counter-screen for PP5 inhibitors: inhibitors of human PP1-alpha. P62136. purified PP1alpha, OMFP fluorescence. inhibition, % at 6.7 µM. 320,000 compounds, 0.9% hits;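 active = inhibition above the mean inhibition of all tested compounds plus 3 SD, computed separately for each screening campaign, cut at about 15% in these data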
TPT1 inh confirm: confirmation of Candida albicans TPT1 inhibitors; recombinant caTPT1, fluorescence polarization, RNase T1 coupled; AID 2149; inhibition, % at 5 µM; 2,400 compounds, 74% hits; shares compounds with TPT1 inh;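 active = inhibition above the primary screen limit, the mean inhibition of all tested compounds plus 3 SD, cut at about 25% in these data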
RNase T1 inh: counter-screen for TPT1 inhibitors: inhibitors of Aspergillus oryzae RNase T1; AID 2153; 2,400 compounds, 83% hits; inhibition, % at 5 µM; RNase T1 cleavage, fluorescence polarization, 1536-well; shares compounds with TPT1 inh;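 active = inhibition above the solvent-only control well mean plus 3 SD, limit set per screening run, cut at about 23% in these data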;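 note: inhibitors block cleavage so intact labeled substrate keeps polarization high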
Hits are given with their value; 0 = inactive; - = not tested or not shown.

SMILES | CSN inh | NadD inh | TPT1 inh | Rpn11 block | HNF4A DNA FP | PP1 counter | TPT1 inh confirm | RNase T1 inh
CC(=O)c1ccc(NC(=O)c2cn(-c3ccccc3)nc2-c2ccncc2)cc1 | 0 | 0 | 0 | 0 | 0 | 0 | - | -
CC1C/C(=C/c2cccs2)C(=O)/C(=C/c2cccs2)C1 (centres undefined) | 0 | 0 | 25.6 | 0 | 0 | 0 | 0 | 0
CNC(=O)c1cc2c(-c3ccccc3)nn(C)c2s1 | 0 | 0 | 0 | 0 | 0 | 0 | - | -
Cc1cc(/C=C2\SC(=S)N(Cc3ccco3)C2=O)c(C)n1-c1ccccc1 | 0 | 0 | 102 | - | 45 | 0 | 98 | 106
Cc1ccc(-n2nnnc2SCC(=O)N2CC(=O)Nc3ccccc32)cc1 | 0 | 0 | 28.0 | 0 | 0 | 0 | 36.2 | 46.3
c1ccc(CSc2nnc(-c3ccco3)o2)cc1 | 0 | 0 | 0 | 0 | 0 | 0 | - | -
Cc1ccc(/C=C2\Oc3cc(OCC(=O)NN)ccc3C2=O)o1 | 0 | 0 | - | 0 | 0 | - | - | -
Cc1nc(NC(=O)c2ccccc2)sc1-c1csc(NCc2ccccc2)n1 | 0 | 0 | 0 | 0 | 0 | 0 | - | -
CC1C/C(=C/c2ccco2)C(=O)/C(=C/c2ccco2)C1 (centres undefined) | - | - | 61.3 | - | - | 0 | 62.3 | 70.7
Cc1cc(C(=O)N/N=C/c2ccc([N+](=O)[O-])o2)c(C)o1 | 0 | 0 | 0 | 0 | 0 | 0 | - | -
COc1ccc(C(=O)c2c(N)sc3c2CCN(C)C3)cc1 | 0 | 0 | 41.8 | 0 | 0 | 0 | 40.4 | 48.4
O=C(O)CC/C(=N/NC(=O)CNC(=O)c1ccc2c(c1)OCCO2)c1ccccc1 | 0 | 0 | 0 | 0 | 0 | 0 | - | -
O=C(COC(=O)c1cnccn1)NCCc1ccc(Cl)cc1 | 0 | 0 | - | 0 | 0 | - | - | -
CN(C)S(=O)(=O)c1cc(NC(=O)CN2CCCc3ccccc32)ccc1Cl | 0 | 0 | 46.5 | - | 0 | 0 | 51.0 | 61.4
COc1cc(CC(=O)OCC(=O)c2ccc(F)cc2)cc(OC)c1OC | 0 | 0 | - | 0 | 0 | - | - | -
O=C(O)Cc1sc(NC2CCCCC2)nc1-c1ccc(Cl)cc1 | 65.4 | 0 | 137.5 | - | 0 | 0 | 0 | 32.3
O=C(Nc1nc2ccc(F)cc2s1)C1=COCCO1 | 0 | 0 | 0 | 0 | 0 | 0 | - | -
Cc1ccc(C2C3=C(CCCC3=O)OC3=C2C(=O)CCC3)cc1 | 0 | 0 | 54 | 0 | 0 | 0 | 0 | 0
CC(C)CCNC(=O)CCn1nc(-c2ccc(Cl)cc2)ccc1=O | 0 | 0 | 0 | 0 | 0 | 0 | - | -
O=C(Cc1ccc(Cl)c(Cl)c1)Nc1ccc(S(=O)(=O)Nc2ncccn2)cc1 | 0 | 0 | 0 | 0 | 0 | 0 | - | -
O=C1CC(=O)N(Cc2cccs2)C(=O)N1 | 0 | 0 | 62.0 | 0 | 0 | 0 | 0 | 22.9
CCCN1CCN(C(=O)C2CCN(c3nnc(C)c4c(C)n(-c5ccc(C)cc5)nc34)CC2)CC1 | 0 | 0 | 28.4 | - | 0 | 0 | 35.7 | 47.5
CC1CCN(C(=O)C2CCN(S(=O)(=O)c3cccc4nonc34)CC2)CC1 | 0 | 0 | 41.6 | 0 | 0 | 0 | 0 | 0
Cc1ccc(-c2ccc(C3C(C#N)=C(N)Oc4n[nH]c(C)c43)o2)cc1 (centres undefined) | 0 | 0 | 35 | 0 | 0 | 0 | 0 | 0
CC1=NS(=O)(=O)NC(C)(C)C1 | 0 | 0 | - | 0 | 0 | - | - | -
SMILES | CSN inh | NadD inh | TPT1 inh | Rpn11 block | HNF4A DNA FP | PP1 counter | TPT1 inh confirm | RNase T1 inh
CCn1c(CCNC(=O)c2ccc(Cl)c(Cl)c2)nnc1SCCOc1ccc(OC)cc1 | 0 | 0 | 24.9 | 0 | 0 | 0 | 0 | 0
Cc1ccc(C)c(N2CCN(S(=O)(=O)c3c(C)noc3/C=C/N(C)C)CC2)c1 | 0 | 0 | 29 | 0 | 0 | 0 | 0 | 0
Cc1cccc(N2CC(C(=O)Nc3nnc(SCc4ccccn4)s3)CC2=O)c1 (centres undefined) | 0 | 0 | 0 | 0 | 0 | 0 | - | -
Cc1cccc(N=Cc2[nH]c3ccc(Br)c(Cl)c3c2O)c1 | 0 | 0 | 112 | 0 | 0 | 0 | 73 | 77
CC1CCCN(C(=O)C2CCN(S(=O)(=O)c3cccc4nonc34)CC2)C1 (centres undefined) | 0 | 0 | 0 | 0 | 0 | 0 | - | -
C=C(C)C(=O)N1CC2(CC(c3cccc(NC(=O)CC(c4ccccc4)c4ccccc4)c3)=NO2)C[C@H]1C(N)=O (some centres undefined) | 0 | 0 | 0 | 0 | 0 | 0 | - | -
CC(C)(C)NC(=S)N/N=C\c1ccc(-c2ccc([N+](=O)[O-])cc2)o1 | 0 | 0 | 91.8 | - | 64.4 | 0 | 98.0 | 102.6
COc1ccc(C2C(C#N)=C(N)N(c3cccnc3)C3=C2C(=O)CCC3)cc1Cn1cc([N+](=O)[O-])cn1 (centres undefined) | 0 | 0 | 37 | 0 | 0 | 0 | 43 | 55
Clc1ccc(OCCn2ccnc2)cc1Cl | 0 | 0 | 60 | 0 | 0 | 0 | 0 | 0
COc1ccc(S(=O)(=O)N2CCCCC2)cc1NC(=O)Cn1cnc2c1c(=O)n(C)c(=O)n2C | 0 | 0 | - | 0 | 0 | - | - | -
COCCN(CCOC)Cc1c(O)ccc2c1O/C(=C\c1ccc(C)o1)C2=O | 0 | 0 | 27.0 | 0 | 0 | 0 | 34.1 | 45.6
CCN1/C(=C\C=C(C(C)=O)C(C)=O)Sc2ccccc21 | 0 | 0 | 196.1 | - | 0 | 0 | 167.3 | 157.2
Nc1[nH]c(C(=O)c2ccccc2)c(-c2ccccc2C(F)(F)F)c1C(=O)NCc1cccc2ccccc12 | 0 | 0 | - | - | 0 | - | - | -
C=CC(=O)Nc1cccc(Oc2ccnc(Nc3ccc(N4CCN(C)CC4)cc3)n2)c1 | 0 | 0 | - | 0 | 0 | - | - | -
O=C(CC(NC(=O)c1ccccc1)c1ccccc1)Nc1cccc2ccccc12 (centres undefined) | 0 | 0 | 0 | 0 | 0 | 0 | - | -
CC(=O)NC1=NC(=O)/C(=C/c2cn(C(C)=O)nc2-c2ccccc2)S1 | 0 | 0 | 31.2 | 0 | 0 | 0 | 35.1 | 46.9
CC1(c2nnnn2-c2ccc3c(c2)OCCO3)CCC(=O)N1Cc1cccnc1 (centres undefined) | 0 | 0 | - | - | 0 | - | - | -
COc1ccccc1C=NNC(=O)NN=Cc1ccccc1OC | 0 | 0 | - | 0 | 0 | - | - | -
CCCCc1nc2ccccc2c(N)c1CCC (tested in a mixture with another compound) | 0 | 0 | 40 | 0 | 0 | 0 | 0 | 0
Cc1csc(NC(=O)c2sc3nc(-c4cccs4)ccc3c2N)n1 | - | - | 26.7 | - | - | 0 | 25.8 | 40.9
COc1cc(/C=c2/sc3nc(-c4ccccc4)c(-c4ccccc4)n3c2=O)cc(OC)c1OC | 0 | 0 | 0 | 0 | 0 | 0 | - | -
COc1cccc(NC(=S)NCc2ccc3c(c2)cc(C)n3C)c1 | 0 | 0 | - | 0 | 0 | - | - | -

Screening results deposited in PubChem by several laboratories.
